The test system of series [1] is Mus musculus. The experiment in a line: Toxicity in C57/BL6 mouse assessed as effect on ambulation time dosed intraperitoneally equimolar to 200 mg/kg KYNA-1 as single dose measured after 2 hrs by open field test. Type of series: organism-based, C57Bl/6. Set-up: dose 200 mg/kg, route intraperitoneal. The conditions noted are these: in vivo, ip. In outline: (§1)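 Six-week-old male C57Bl/6 mice, dosed ip once daily at 5 mL/kg in distilled water adjusted to pH 6.5; saline controls. Acute testing was 2 h after a single dose; chronic testing was on day 9, 2 h after the last of 9 daily doses. Each mouse was placed in a black open-field box (48×48×40 cm) and video-tracked for 5 min, scoring ambulation time, mean velocity and rearings.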

Series [2] deals with Mus musculus. Kind of series: Toxicity in C57/BL6 mouse assessed as effect on ambulation time dosed intraperitoneally equimolar to 200 mg/kg KYNA-1 for 9 days measured after 2 hrs post last dose by open field test. Type of series: organism-based, C57Bl/6. Set-up: dose 200 mg/kg, route intraperitoneal. As to conditions: in vivo, ip. An outline of the steps: as §1
The test system of series [3] is Mus musculus. The experiment in a line: Toxicity in C57/BL6 mouse assessed as effect on movement velocity dosed intraperitoneally equimolar to 200 mg/kg KYNA-1 as single dose measured after 2 hrs by open field test. In kind it is organism-based, C57Bl/6. Details: dose 200 mg/kg, route intraperitoneal. As to conditions: in vivo, ip. In outline:
as §1

The subject of series [4] is Mus musculus. The experiment in a line: Toxicity in C57/BL6 mouse assessed as effect on movement velocity dosed intraperitoneally equimolar to 200 mg/kg KYNA-1 for 9 days measured after 2 hrs post last dose by open field test. Type of series: organism-based, C57Bl/6. Set-up: dose 200 mg/kg, route intraperitoneal. The conditions noted are these: in vivo, ip. In outline:
as §1

Series [5] concerns Mus musculus. The experiment in a line: Toxicity in C57/BL6 mouse assessed as decrease in number of rearings dosed intraperitoneally equimolar to 200 mg/kg KYNA-1 as single dose measured after 2 hrs by open field test. Details: dose 200 mg/kg, route intraperitoneal. In kind it is organism-based, C57Bl/6. The conditions noted are these: in vivo, ip. An outline of the steps:
as §1

In series [6] the test system is Mus musculus. The experiment in a line: Toxicity in C57/BL6 mouse assessed as decrease in number of rearings dosed intraperitoneally equimolar to 200 mg/kg KYNA-1 for 9 days measured after 2 hrs post last dose by open field test. Type of series: organism-based, C57Bl/6. Set-up: dose 200 mg/kg, route intraperitoneal. As to conditions: in vivo, ip. In outline: as §1

For series [7], the system named is Hippocampus. Kind of series: Antiexcitatory activity in rat hippocampus pyramidal CA1 region assessed as reduction in field excitatory postsynaptic potential at 16 uM by electrophysiologic method. In kind it is functional. An outline of the steps:
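Acute rat hippocampal slices; recording solution ACSF with 3 mM CaCl2 and 1.5 mM MgSO4, 1.5–2 mL/min flow, 34 °C. Schaffer collaterals stimulated; fEPSP amplitude recorded in CA1 pyramidal layer before, during and after bath application of compound in ACSF. Amplitudes normalized to 10-min control period; four slices per compound.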

The subject of series [8] is Rattus norvegicus. The experiment in a line: Inhibition of NMDA in intraperitoneally dosed Wistar rat hippocampus pyramidal CA1 region assessed as reduction in amplitude of population spike by electrophysologic method. Type of series: functional, organism-based.
The test system of series [9] is Mus musculus. The experiment in a line: Toxicity in C57/BL6 mouse assessed as effect on ambulation time at 200 mg/kg, ip administered as single dose measured after 2 hrs by open field test. The conditions noted are these: in vivo. In kind it is organism-based, C57Bl/6. Set-up: dose 200 mg/kg, route intraperitoneal. In outline: as §1
Series [10] deals with Mus musculus. The experiment in a line: Toxicity in C57/BL6 mouse assessed as effect on ambulation time at 200 mg/kg, ip for 9 days measured after 2 hrs post last dose by open field test. Details: dose 200 mg/kg, route intraperitoneal. As to conditions: in vivo. In kind it is organism-based, C57Bl/6. In outline:
as §1

The test system of series [11] is Mus musculus. Kind of series: Toxicity in C57/BL6 mouse assessed as effect on movement velocity at 200 mg/kg, ip administered as single dose measured after 2 hrs by open field test. Type of series: organism-based, C57Bl/6. Set-up: dose 200 mg/kg, route intraperitoneal. As to conditions: in vivo. In outline:
as §1

In series [12] the test system is Mus musculus. Kind of series: Toxicity in C57/BL6 mouse assessed as effect on movement velocity at 200 mg/kg, ip for 9 days measured after 2 hrs post last dose by open field test. In kind it is organism-based, C57Bl/6. Set-up: dose 200 mg/kg, route intraperitoneal. As to conditions: in vivo. In outline:
as §1

The subject of series [13] is Mus musculus. Kind of series: Toxicity in C57/BL6 mouse assessed as decrease in number of rearings at 200 mg/kg, ip administered as single dose measured after 2 hrs by open field test. The conditions noted are these: in vivo. Type of series: organism-based, C57Bl/6. Set-up: dose 200 mg/kg, route intraperitoneal. An outline of the steps:
as §1

Series [14] relates to Mus musculus. The experiment in a line: Toxicity in C57/BL6 mouse assessed as decrease in number of rearings at 200 mg/kg, ip for 9 days measured after 2 hrs post last dose by open field test. Type of series: organism-based, C57Bl/6. Set-up: dose 200 mg/kg, route intraperitoneal. As to conditions: in vivo. In outline:
as §1

In series [15] the test system is Rattus norvegicus. Kind of series: Inhibition of NMDA in Wistar rat hippocampus pyramidal CA1 region assessed as reduction in amplitude of population spike at 200 mg/kg/day, ip measured up to 60 mins by electrophysologic method. Type of series: functional. The conditions noted are these: 1 h, read-out: INH, route intraperitoneal.
For series [16], the system named is Rattus norvegicus. The experiment in a line: Inhibition of NMDA in Wistar rat hippocampus pyramidal CA1 region assessed as reduction in amplitude of population spike at 200 mg/kg/day, ip up to 90 mins by electrophysologic method. In kind it is functional. The conditions noted are these: 1.5 h, read-out: INH, route intraperitoneal.

Activity calls are given as the source filed them. The rule behind the calls is not given here.

With `CN(C)CCCNC(=O)c1cc(O)c2ccccc2n1.Cl`, the Activity entry in [1], in series [2], in [3], in series [4], in series [5] and in series [6] was “Non-toxic” throughout.

Regarding `CCN(CC)CCNC(=O)c1cc(=O)c2ccccc2[nH]1`, in series [7], the result was inactive.

Consider `CN(C)CCCNC(=O)c1cc(=O)c2ccccc2[nH]1`, for which the inhibition result in series [8] was “inactive”. Moreover, in series [7], the outcome was inactive.

For the compound `O=C(c1cc(=O)c2ccccc2[nH]1)N1CCN(Cc2ccccc2)CC1`, the outcome in series [7] was inactive.

Turning to `O=C(NCCN1CCCCC1)c1cc(=O)c2ccccc2[nH]1`, the outcome in series [7] was inactive.

Consider `CN1CCCCC1CNC(=O)c1cc(=O)c2ccccc2[nH]1` (centres undefined), for which the result in series [7] was inactive.

As to `CN1CCN(C(=O)c2cc(=O)c3ccccc3[nH]2)CC1`, in series [7], the result was inactive.

With `O=C(c1cc(=O)c2ccccc2[nH]1)N1CCNCC1`, in [7], the result was inactive.

`CN(C)CCNC(=O)c1cc(O)c2ccccc2n1.Cl`: the Activity entry is recorded as “Non-toxic” in [9]; “Non-toxic” in series [10]; “Non-toxic” in series [11]; “Non-toxic” in [12]; “Toxic” in series [13]; “Non-toxic” in series [14]. Also, the Activity in [7] is on record as 50%. For the same compound, the inhibition in vivo at 200 mg/kg/day worked out at 25% in series [15] and 30% in series [16].

With `O=C(O)c1cc(=O)c2ccccc2[nH]1` [TRANSTORINE], the Activity in series [7] amounted to 70%.

Consider `O=C(NCCN1CCCC1)c1cc(=O)c2ccccc2[nH]1`, for which the outcome in [7] was inactive.

Turning to `Cl.O=C(NCCN1CCCC1)c1cc(O)c2ccccc2n1`, the Activity result in series [1], in series [2], in [3], in series [4], in series [5] and in series [6] was “Non-toxic” throughout.

In the case of `O=C(NCCN1CCOCC1)c1cc(=O)c2ccccc2[nH]1`, in series [7], the result was inactive.

As to `Nc1ccccc1C(=O)C[C@H](N)C(=O)O.O=S(=O)(O)O`, the Activity entry is recorded as “Non-toxic” in series [1]; “Non-toxic” in series [2]; “Non-toxic” in series [3]; “Non-toxic” in series [4]; “Toxic” in series [5]; “Toxic” in [6]. Also, in [7], the result was inactive.

The values above are taken from ChEMBL document CHEMBL1932935, “Synthesis and biological effects of some kynurenic acid analogs” (Bioorg Med Chem, 2011).
